Reference: ChEMBL document CHEMBL5303300, “EUbOPEN Chemogenomics Library - Multiplex” (2023)
Where “and” joins values, the source holds several entries; their conditions need not be identical. Equal entries are not always repeated.

Test system: HEK-293T
Test: Multiplex assay against HEK293T
Type: toxicity, cell-based
Conditions: human, number of replicates 2
How it was run: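 Hoechst33342, BioTracker Green Microtubule Cytoskeleton Dye, MitoTracker Red and Annexin V Alexa Fluor 680 were added to live cells at seeding, and imaging on a CQ1 microscope at 37°C and 5% CO2 followed compound addition. Gating by CellPathfinder machine learning separated cells into Hoechst high-intensity objects or normal cells, then normal cells into healthy, pyknosed or fragmented nuclei, then pyknosed cells into mitotic or apoptotic. Per cents of healthy-nucleus cells are reported for the tubulin, mitochondrial-mass and membrane-permeability phenotypes.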

[1] = 12 h, 1 µM, compound concentration 1 uM
[2] = 12 h, 10 µM, compound concentration 10 uM
[3] = 24 h, 1 µM, compound concentration 1 uM
[4] = 24 h, 10 µM, compound concentration 10 uM
[5] = 48 h, 1 µM, compound concentration 1 uM
[6] = 48 h, 10 µM, compound concentration 10 uM

With `NC(=O)c1ccc(-c2nc(-c3ccc4c(c3)OCCO4)c(-c3ccccn3)[nH]2)cc1` the “Population Apoptotic (%)” value [1] was 57% and 48%, the “Population Fragmented Nuclei (%)” value [1] was 3% and the “Population Healthy Nuclei (%)” value [1] was 83% and 85%. For the same compound, the “Population Hoechst High Intensity Objects (%)” value [1] was 6% and 8%, the “Population Membrane Permeable-Phenotype (%)” value [1] was 0% and 2% and the “Population Mitochondria Different-Phenotype (%)” value [1] was 16% and 11%. The “Population Mitotic Cells (%)” value [1] was 42% and 52%, the “Population Normal (%)” value [1] was 93% and 91% and the “Population Pyknosed Nuclei (%)” value [1] was 13% and 10%. For the same compound, the “Population Tubulin-Different-Phenotype (%)” value [1] was 54% and 46%, the “Total Cell Count” value [1] was 656 and 747 and the “Population Apoptotic (%)” value [2] was 46% and 38%. The “Population Fragmented Nuclei (%)” value [2] was 3%, the “Population Healthy Nuclei (%)” value [2] was 87% and 88% and the “Population Hoechst High Intensity Objects (%)” value [2] was 7% and 4%. The “Population Membrane Permeable-Phenotype (%)” value [2] was 3% and 5%, the “Population Mitochondria Different-Phenotype (%)” value [2] was 15% and 16% and the “Population Mitotic Cells (%)” value [2] was 53% and 61%. The “Population Normal (%)” value [2] was 92% and 95%, the “Population Pyknosed Nuclei (%)” value [2] was 9% and 8% and the “Population Tubulin-Different-Phenotype (%)” value [2] was 61% and 55%. The “Total Cell Count” value [2] was 620 and 572, the “Population Apoptotic (%)” value [3] was 44% and 61% and the “Population Fragmented Nuclei (%)” value [3] was 7% and 3%. For the same compound, the “Population Healthy Nuclei (%)” value [3] was 85% and 87%, the “Population Hoechst High Intensity Objects (%)” value [3] was 9% and 7% and the “Population Membrane Permeable-Phenotype (%)” value [3] was 2% and 1%. For the same compound, the “Population Mitochondria Different-Phenotype (%)” value [3] was 4% and 6%, the “Population Mitotic Cells (%)” value [3] was 55% and 38% and the “Population Normal (%)” value [3] was 90% and 92%. For the same compound, the “Population Pyknosed Nuclei (%)” value [3] was 7% and 8%, the “Population Tubulin-Different-Phenotype (%)” value [3] was 23% and 29% and the “Total Cell Count” value [3] was 1205 and 941. The “Population Apoptotic (%)” value [4] was 48% and 44%, the “Population Fragmented Nuclei (%)” value [4] was 4% and 3% and the “Population Healthy Nuclei (%)” value [4] was 89% and 90%. The “Population Hoechst High Intensity Objects (%)” value [4] was 7% and 8%, the “Population Membrane Permeable-Phenotype (%)” value [4] was 4% and 3% and the “Population Mitochondria Different-Phenotype (%)” value [4] was 9% and 5%. The “Population Mitotic Cells (%)” value [4] was 51% and 55%, the “Population Normal (%)” value [4] was 92% and 91% and the “Population Pyknosed Nuclei (%)” value [4] was 6% and 5%. The “Population Tubulin-Different-Phenotype (%)” value [4] was 39% and 37%, the “Total Cell Count” value [4] was 908 and 852 and the “Population Apoptotic (%)” value [5] was 14% and 25%. The “Population Fragmented Nuclei (%)” value [5] was 16% and 11%, the “Population Healthy Nuclei (%)” value [5] was 80% and 85% and the “Population Hoechst High Intensity Objects (%)” value [5] was 10%. The “Population Membrane Permeable-Phenotype (%)” value [5] was 5% and 1%, the “Population Mitochondria Different-Phenotype (%)” value [5] was 0% and the “Population Mitotic Cells (%)” value [5] was 85% and 74%. The “Population Normal (%)” value [5] was 89%, the “Population Pyknosed Nuclei (%)” value [5] was 2% and the “Population Tubulin-Different-Phenotype (%)” value [5] was 11% and 15%. The “Total Cell Count” value [5] was 3179 and 2277, the “Population Apoptotic (%)” value [6] was 6% and 9% and the “Population Fragmented Nuclei (%)” value [6] was 10% and 9%. For the same compound, the “Population Healthy Nuclei (%)” value [6] was 86% and 87%, the “Population Hoechst High Intensity Objects (%)” value [6] was 7% and 8% and the “Population Membrane Permeable-Phenotype (%)” value [6] was 5%. For the same compound, the “Population Mitochondria Different-Phenotype (%)” value [6] was 1%, the “Population Mitotic Cells (%)” value [6] was 93% and 90% and the “Population Normal (%)” value [6] was 92% and 91%. For the same compound, the “Population Pyknosed Nuclei (%)” value [6] was 3%, the “Population Tubulin-Different-Phenotype (%)” value [6] was 21% and 23% and the “Total Cell Count” value [6] was 2159 and 1774.

`CCN(CC)C/C=C/C(=O)Nc1cc2c(Nc3ccc(F)c(Cl)c3)ncnc2cc1OCC1CC1` was tested, and the “Population Apoptotic (%)” value [1] was 61% and 46%, the “Population Fragmented Nuclei (%)” value [1] was 3% and 4% and the “Population Healthy Nuclei (%)” value [1] was 79%. The “Population Hoechst High Intensity Objects (%)” value [1] was 4% and 7%, the “Population Membrane Permeable-Phenotype (%)” value [1] was 6% and 5% and the “Population Mitochondria Different-Phenotype (%)” value [1] was 26% and 30%. For the same compound, the “Population Mitotic Cells (%)” value [1] was 38% and 53%, the “Population Normal (%)” value [1] was 95% and 92% and the “Population Pyknosed Nuclei (%)” value [1] was 17% and 15%. The “Population Tubulin-Different-Phenotype (%)” value [1] was 81% and 90%, the “Total Cell Count” value [1] was 435 and 525 and the “Population Apoptotic (%)” value [2] was 81% and 84%. For the same compound, the “Population Fragmented Nuclei (%)” value [2] was 1% and 6%, the “Population Healthy Nuclei (%)” value [2] was 68% and 69% and the “Population Hoechst High Intensity Objects (%)” value [2] was 8% and 6%. For the same compound, the “Population Membrane Permeable-Phenotype (%)” value [2] was 4% and 3%, the “Population Mitochondria Different-Phenotype (%)” value [2] was 76% and 83% and the “Population Mitotic Cells (%)” value [2] was 18% and 15%. For the same compound, the “Population Normal (%)” value [2] was 91% and 93%, the “Population Pyknosed Nuclei (%)” value [2] was 29% and 23% and the “Population Tubulin-Different-Phenotype (%)” value [2] was 84% and 78%. The “Total Cell Count” value [2] was 283 and 298, the “Population Apoptotic (%)” value [3] was 50% and the “Population Fragmented Nuclei (%)” value [3] was 5% and 6%. The “Population Healthy Nuclei (%)” value [3] was 81% and 84%, the “Population Hoechst High Intensity Objects (%)” value [3] was 6% and 9% and the “Population Membrane Permeable-Phenotype (%)” value [3] was 4% and 5%. The “Population Mitochondria Different-Phenotype (%)” value [3] was 14% and 19%, the “Population Mitotic Cells (%)” value [3] was 50% and 49% and the “Population Normal (%)” value [3] was 93% and 90%. For the same compound, the “Population Pyknosed Nuclei (%)” value [3] was 12% and 8%, the “Population Tubulin-Different-Phenotype (%)” value [3] was 59% and 72% and the “Total Cell Count” value [3] was 687 and 743. For the same compound, the “Population Apoptotic (%)” value [4] was 84% and 81%, the “Population Fragmented Nuclei (%)” value [4] was 2% and 4% and the “Population Healthy Nuclei (%)” value [4] was 47% and 45%. For the same compound, the “Population Hoechst High Intensity Objects (%)” value [4] was 10%, the “Population Membrane Permeable-Phenotype (%)” value [4] was 2% and 1% and the “Population Mitochondria Different-Phenotype (%)” value [4] was 92% and 93%. For the same compound, the “Population Mitotic Cells (%)” value [4] was 15% and 18%, the “Population Normal (%)” value [4] was 89% and the “Population Pyknosed Nuclei (%)” value [4] was 49%. The “Population Tubulin-Different-Phenotype (%)” value [4] was 88% and 77%, the “Total Cell Count” value [4] was 274 and 323 and the “Population Apoptotic (%)” value [5] was 30%. The “Population Fragmented Nuclei (%)” value [5] was 9%, the “Population Healthy Nuclei (%)” value [5] was 84% and the “Population Hoechst High Intensity Objects (%)” value [5] was 9% and 7%. The “Population Membrane Permeable-Phenotype (%)” value [5] was 4% and 6%, the “Population Mitochondria Different-Phenotype (%)” value [5] was 5% and 2% and the “Population Mitotic Cells (%)” value [5] was 69%. The “Population Normal (%)” value [5] was 90% and 92%, the “Population Pyknosed Nuclei (%)” value [5] was 5% and 6% and the “Population Tubulin-Different-Phenotype (%)” value [5] was 53% and 34%. For the same compound, the “Total Cell Count” value [5] was 1264 and 1265, the “Population Apoptotic (%)” value [6] was 84% and 87% and the “Population Fragmented Nuclei (%)” value [6] was 7% and 11%. The “Population Healthy Nuclei (%)” value [6] was 32% and 33%, the “Population Hoechst High Intensity Objects (%)” value [6] was 8% and 15% and the “Population Membrane Permeable-Phenotype (%)” value [6] was 5% and 2%. For the same compound, the “Population Mitochondria Different-Phenotype (%)” value [6] was 87% and 94%, the “Population Mitotic Cells (%)” value [6] was 15% and 12% and the “Population Normal (%)” value [6] was 91% and 84%. For the same compound, the “Population Pyknosed Nuclei (%)” value [6] was 59% and 55%, the “Population Tubulin-Different-Phenotype (%)” value [6] was 84% and 80% and the “Total Cell Count” value [6] was 396 and 360.
